DNMT1 inh = human DNMT1 methyltransferase inhibitors, primary screen, biochemical, molecular beacon, fluorescence, HinP1I cleavage, uHTS. DNA (cytosine-5)-methyltransferase 1 (Homo sapiens), P26358. inhibition (reported as % activation of signal), % at 10 µM. 0.83% of 360,000 active; in the data active = inhibition above about 50%
STEP inh = STEP phosphatase inhibitors, primary screen, biochemical, fluorescence intensity, uHTS | recombinant STEP, OMFP fluorogenic substrate | inhibition, % at 20 µM | 0.25% of 360,000 active | AID 588621, 2011;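 active = inhibition at 20 µM, scaled per plate between control wells, above about 37%, limit read from the data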;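 note: 0% = DMSO with enzyme and substrate and 100% = substrate only without enzyme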
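Material: STEP (striatal-enriched tyrosine phosphatase) enzyme, cell-free | Medium: 50 mM Bis-Tris pH 6.0 with 2.5 mM DTT and 0.005% Tween 20 | Read-out: Percent inhibition scaled to no-enzyme and uninhibited-enzyme controls, plate-pattern corrected | Signal: Fluorescence read at 480 nm ex / 540 nm em | Times: 20 min reaction, room temperature, in the dark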
Scp-1 inhibitor = Scp-1 phosphatase inhibitors, primary screen, biochemical, colorimetric, uHTS; Carboxy-terminal domain RNA polymerase II polypeptide A small phosphatase 1 (Homo …; Recombinant Scp1, phosphopeptide, malachite green phosphate absorbance; inhibition, % at 20 µM; 0.88% of 340,000 active; AID 493091, 2011;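 active = inhibition above about 50% at 20 µM, limit read from the data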;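 note: plate controls were DMSO wells with enzyme for no effect and wells lacking enzyme for full effect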
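Material: truncated SCP-1 phosphatase (76-261aa) / Buffer or medium: 50 mM Tris acetate pH 5.5, 0.005% Tween-20, 10 mM MgCl2 / Compound dosing: one concentration, 20 µM, with 1.0% DMSO / Incubation: 45 min room-temperature reaction, 5 min colour, 30 min stabiliser / Detection: colorimetric free-phosphate detection, absorbance 630 nm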
LMPTP block = LMPTP phosphatase inhibitors, primary screen, biochemical, fluorescence intensity, uHTS. recombinant LMPTP-A, OMFP fluorogenic substrate. inhibition, % at 20 µM. 0.22% of 360,000 active. AID 651560, 2012;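 active = compounds that cut the enzyme signal by at least half of the control window in the single-dose screen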;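 note: plate controls were DMSO wells with enzyme plus substrate for no effect and substrate without enzyme for full effect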
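Test system: LMPTP-A phosphatase enzyme; input: 0.625 nM LMPTP-A final; reagent: OMFP substrate, 400 µM final; compound dosing: 20 µM single dose, 3% DMSO; incubation: 50 min dark incubation at room temperature; measured by: endpoint fluorescence intensity from OMFP dephosphorylation; measure: % inhibition relative to no-enzyme and uninhibited control wells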
HKDC1 inh = HKDC1 hexokinase inhibitors, primary screen, biochemical, fluorescence, uHTS; Q2TB90; recombinant HKDC1, G6PDH/diaphorase resazurin coupled fluorescence; inhibition, % at 20 µM; 0.16% of 340,000 active; AID 493160, 2011;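 active = inhibition above about 35% when tested at 20 µM, limit read from the data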;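 note: plate controls were DMSO wells with enzyme for no effect and DMSO wells lacking enzyme for full effect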
Target sequence (Q2TB90 whole entry, looked up): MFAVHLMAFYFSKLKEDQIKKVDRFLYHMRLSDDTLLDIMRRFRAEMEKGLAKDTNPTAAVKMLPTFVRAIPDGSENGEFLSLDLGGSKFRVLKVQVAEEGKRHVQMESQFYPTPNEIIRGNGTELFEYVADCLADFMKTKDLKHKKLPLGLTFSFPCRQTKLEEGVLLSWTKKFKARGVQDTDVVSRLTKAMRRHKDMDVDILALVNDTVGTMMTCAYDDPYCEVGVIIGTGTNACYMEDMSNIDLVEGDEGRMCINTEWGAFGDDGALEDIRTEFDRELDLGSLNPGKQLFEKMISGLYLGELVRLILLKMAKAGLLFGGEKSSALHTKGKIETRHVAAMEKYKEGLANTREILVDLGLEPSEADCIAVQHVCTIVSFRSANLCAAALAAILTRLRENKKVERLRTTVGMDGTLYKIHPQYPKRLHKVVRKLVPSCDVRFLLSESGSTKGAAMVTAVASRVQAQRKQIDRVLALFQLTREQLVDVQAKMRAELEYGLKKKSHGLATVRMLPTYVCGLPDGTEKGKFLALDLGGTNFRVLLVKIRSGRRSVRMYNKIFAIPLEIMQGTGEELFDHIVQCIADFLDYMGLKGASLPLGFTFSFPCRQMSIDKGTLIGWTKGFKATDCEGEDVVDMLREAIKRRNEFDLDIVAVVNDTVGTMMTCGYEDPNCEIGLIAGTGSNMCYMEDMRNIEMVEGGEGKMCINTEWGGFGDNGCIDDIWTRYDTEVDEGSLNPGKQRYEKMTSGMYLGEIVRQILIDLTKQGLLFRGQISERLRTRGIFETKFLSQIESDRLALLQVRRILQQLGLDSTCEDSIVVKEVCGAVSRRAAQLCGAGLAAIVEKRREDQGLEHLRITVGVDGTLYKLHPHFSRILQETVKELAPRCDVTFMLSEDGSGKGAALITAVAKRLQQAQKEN
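System: Recombinant HKDC1 hexokinase | Amount: HKDC1 at 5 µg/mL | Reagent: Glucose with 1 mM ATP | Doses: Single 20 µM dose | Incubation: Reaction time 90 min, room temperature, protected from light | Signal: Coupled resazurin fluorescence, excitation 525 nm, emission 613 nm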
SUMO1-SIM PPI = modulators of SUMO1 protein-protein interactions, primary screen, biochemical, uHTS; Small ubiquitin-related modifier 1 (Homo sapiens), P63165; SUMO1 binding to a labelled peptide, TR-FRET, 1 h; inhibition, % at 20 µM; 0.33% of 360,000 active; in the data active = inhibition above about 37%
Scp-1 conf = Scp-1 phosphatase inhibitors, retest, confirmation, biochemical, colorimetric, single concentration | recombinant SCP-1 catalytic domain, phosphate release, malachite green absorbance | shares compounds with Scp-1 inhibitor | 61% of 2,500 active | inhibition, % at 20 µM;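 note: plate controls were DMSO with enzyme for no effect and buffer wells lacking enzyme for full effect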
Scp-1 MG ctr = colorimetric readout interference by compounds, confirmation, artefact control for Scp-1 inhibitor project, biochemical, single concentration. AID 540313, 2011. apparent inhibition (interference), % at 20 µM. shares compounds with Scp-1 inhibitor. Colorimetric interference counterscreen, malachite green absorbance 630 nm. 2,500 tested, under 10 active;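 note: compounds added after enzyme reaction finished so only phosphate colour detection is probed; plate controls were DMSO wells with completed Scp-1 reaction for no effect and substrate wells lacking enzyme for full effect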
Scp-1 Tm shift = Scp-1 binding by thermal shift, confirmation, orthogonal assay for Scp-1 inhibitor project, biophysical, differential scanning fluorimetry. shares compounds with Scp-1 inhibitor. Recombinant SCP1, Sypro Orange thermal shift Tm. thermal shift relative to vanadate control, % at 40 µM. 25% of 1,500 active. AID 540329, 2011;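 active = substances whose mean melting-temperature shift, as a percentage of the reference inhibitor's shift, reaches about 5.3%, limit read from the data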;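 note: 0% = Tm of DMSO wells and 100% = Tm with sodium orthovanadate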
* = called active by the depositor; · = no result given. An excerpt weighted towards active compounds, which were near 1.8% of everything screened.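 Rule for the calls, unless noted: active = inhibition of at least 30% at 20 µM; inactive = the rest.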

SMILES	DNMT1 inh	STEP inh	Scp-1 inhibitor	LMPTP block	HKDC1 inh	SUMO1-SIM PPI	Scp-1 conf	Scp-1 MG ctr	others
CCN1C(=NCc2cc(OC)c(OC)c(OC)c2)N[C@@H](c2ccccc2)C(C(=O)OC)=C1C	5	0	54*	0	-7	3	-13	-13
COc1cc(C(=O)N=c2sccn2C)c([N+](=O)[O-])cc1OC	2	-1	-6	-1	-2	-5	·	·
O=C(NCCC1=CCCCC1)C(=O)NCc1ccccc1	4	-4	-6	-1	-14	2	·	·
O=C(CCS(=O)(=O)c1ccc(Br)cc1)NC1CCCCCC1	46	6	70*	-2	-3	7	69*	-10	Scp-1 Tm shift=-19
CN(C(=O)c1cc2c(=O)n3ccccc3nc2n1C)C1CCCCC1	2	1	80*	1	-9	-24	-17	-14
COc1ccc(CCn2c(C)nc3c(c(=O)c4ccccc4n3C)c2=O)cc1	3	-1	0	2	-9	13	·	·
COc1ccc(NC(=S)N(CCCN2CCOCC2)C(C)c2cc3ccccc3o2)cc1 (centres undefined)	-1	3	64*	-3	-2	-1	-12	-9
Cc1ccc2cc(C)c3nnc(SCC(=O)NCc4ccco4)n3c2c1	20	2	78*	1	17	11	57*	-14	Scp-1 Tm shift=-16
O=C(Nc1ccc(NC(=O)c2ccc(Cl)cc2Cl)cc1)c1ccc2c(c1)OCO2	21	2	-12	-2	-7	0	·	·
COCCNC(=O)c1cc(-c2ccccc2)sc1N	·	·	·	0	·	-11	·	·
CCOC(=O)C1=C(C)Nc2ccccc2N/C1=N\S(=O)(=O)c1cc(C(=O)O)ccc1Cl	39	10	50*	7	-3	10	41*	-19	Scp-1 Tm shift=-5
O=C1CCCN1CCCNC(=S)Nc1ccccc1	3	5	-7	0	3	0	-4	-9
CC1CCN(C(=O)COC(=O)/C=C/c2ccco2)CC1	38	10	65*	2	-1	-12	25	-17
Cc1cc(O)c(NC(=O)c2cccc([N+](=O)[O-])c2)cc1C	2	16	1	-1	1	-11	·	·
CCC(C)CN1C(=O)CSCC1(C)C(=O)NC(C)C (centres undefined)	·	·	·	0	·	-2	·	·
Cc1cccc(N2CCN(C3CCCCC3NS(=O)(=O)c3ccccc3)CC2C)c1 (centres undefined)	-1	0	-5	1	6	3	·	·
C[N+]1(CCOS(=O)C23CC4CC(CC(C4)C2)C3)CCOCC1 (centres undefined)	0	-3	105*	-2	-4	3	-5	-7
O=C(COC(=O)c1cc(-c2ccccc2Cl)nc2ccccc12)Nc1ncc(C(F)(F)F)cc1Cl	24	3	50*	2	-8	5	36*	-8	Scp-1 Tm shift=-10

Bioassay records: PubChem BioAssay, Sanford-Burnham Center for Chemical Genomics
